Compounds with a hit are over-represented: about 3.9% of the library has one in this group of screens.
FLuc inhib CS – inhibits firefly luciferase, flagging false hits in luciferase inhibition screens | P08659 | ATPLite firefly luciferase biochemical luminescence, 10 min | inhibition, % at 10 µM | actives 1.5% (n = 200,000) | AID 1006;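 active = inhibition above about 50% when tested at 10 µM, limit read from the data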
Rad51 HR inh – blocks human Rad51 in homologous recombination | Q06609 | hRad51 DNA strand exchange, fluorescence dequenching | inhibition, % at 10 µM | actives 0.085% (n = 200,000) | AID 1385;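 active = inhibition above 40% at the single screening dose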;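 also: 0% = DMSO control wells and 100% = blanks with heterologous ssDNA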
Target sequence (Q06609 whole entry, looked up): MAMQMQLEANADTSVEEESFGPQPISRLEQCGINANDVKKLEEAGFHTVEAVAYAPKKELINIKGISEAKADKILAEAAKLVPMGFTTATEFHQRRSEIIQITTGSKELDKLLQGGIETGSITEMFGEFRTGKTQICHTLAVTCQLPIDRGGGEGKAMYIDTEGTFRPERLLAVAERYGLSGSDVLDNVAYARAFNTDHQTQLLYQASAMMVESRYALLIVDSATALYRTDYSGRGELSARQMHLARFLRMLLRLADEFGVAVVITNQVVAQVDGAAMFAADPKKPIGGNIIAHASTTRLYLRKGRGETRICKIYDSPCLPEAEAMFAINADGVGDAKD
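material = hRad51 filaments on single-stranded DNA | reagent = Donor/quencher-labelled 47-bp dsDNA substrate | compound = 10 µM final, single point | schedule = strand-exchange reaction 15 min at room temperature | measured by = fluorescein emission 520 nm, excitation 485 nm | read-out basis = % inhibition versus plate control and blank means | benchmarks = plate controls and plate blanks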
NF-kB neuron act – compounds increasing NF-kB expression in human neuronal cells; NF-kB reporter expression; stronger effect = higher value; fold change at 12.5 µM; actives 1.6% (n = 190,000); AID 1239; in the data active = fold change above about 3.3
FLuc stim CS – affects firefly luciferase, flagging false hits in luciferase stimulation screens; P08659; ATPlite luciferase biochemical, luminescence, 10 min; 0 = ATP-free wells, 1 = DMSO control; activation factor at 10 µM; 200,000 tested, under 10 active;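 active = luciferase activation factor, scaled between plate controls, of at least 2 with compound at 10 µM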
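System: Luciferase/luciferin detection reagent, cell-free biochemical luciferase assay | Medium: PBS buffer for ATP | Dosing: Test compounds dosed from 2 mM stocks in 100% DMSO | Timing: 10 min at ambient temperature | Signal: Luminescence measurement of luciferase light output | Evaluation: Luciferase activation, seen as luminescence increase over controls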
STAT1 activator – increases IFN-gamma driven STAT1 reporter signal; NIH 3T3 STAT1-luciferase reporter, luminescence; 100% = IFN-gamma alone, no compound; activation (% of control), % at 5.5 µM; actives 2.6% (n = 200,000); AID 932;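 active = activation above the screen-wide mean activation plus 3 SD, cut at about 130% in these data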;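 also: raw ratio to IFN-gamma control signal so 100% means no change and 0% no light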
APP 5'UTR act – activates APP 5'UTR luciferase reporter; activation, % at 2 µM; AID 1276; SH-SY5Y APP 5'UTR luciferase reporter, luminescence; zero percent = DMSO vehicle wells; actives 1% (n = 190,000);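 active = activation above a set limit, based on mean plus 3 SD of controls, cut at about 140% in these data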
An asterisk follows results filed as active; i = inactive; · = no result shown.

SMILES	FLuc inhib CS	Rad51 HR inh	NF-kB neuron act	FLuc stim CS	STAT1 activator	APP 5'UTR act
O=C(/C=C/Nc1ccc(F)cc1)c1ccco1	92*	-1	5.1*	0.1	127	146*
CCCn1c(O)c(C=Nc2ccccc2)sc1=S	-3	1	1.7	1	138*	25
CCOc1ccc2nc(-c3ccccc3)[nH]c2c1	84*	2	5.4*	0.2	139*	142*
CCOC(=O)C(=O)N1CCC(C(=O)OCC)CC1	·	-2	·	·	·	·
CN(C)/C=C/C(=O)c1ccc(-n2cccc2)cc1	85*	-29	2	0.2	124	25
O=C(Nc1ccc(F)cc1F)c1cc2nc3c(c(C(F)(F)F)n2n1)CCCC3	4	·	0.45	1	105	173*
Cc1ccc(NC(=O)c2ccc(NCc3ccc(F)cc3)nc2)cc1	-8	-2	1.2	1.1	105	-8
COC/C=C/C1=CC2=CC(=O)C(C)(O)C(=O)C2=CO1 (centres undefined)	·	-2	·	·	·	·
Cc1cc(C(=O)Nc2ccc(N3CCOCC3)cc2)c2ccccc2n1	-7	-3	1	1.1	104	-33
COc1ccc(C(O)Cn2cc([N+](=O)[O-])nc2C)cc1 (centres undefined)	·	-12	·	·	·	·
Cc1ccc(NC(=O)CSc2nnc(-c3cccs3)o2)cc1S(=O)(=O)N(C)C	-2	·	·	1	114	52
Cc1nc(N)sc1-c1csc(Nc2ncccn2)n1	32	10	2.5	0.7	125	177*
COc1cccc(C(=O)NN/C(C)=C/C(=O)C(F)(F)C(F)(F)C(F)(F)F)c1	-2	·	0.75	1	110	14
CC(=O)c1cccc(NC(=O)C(=O)Nc2cccc3ccccc23)c1	-3	3	1.5	1	137*	70
O=S(=O)(O)c1nc2ccccc2[nH]1	·	14	·	·	·	·
C=CCS/C(N)=N\N=C\c1cc(Br)cc([N+](=O)[O-])c1O	·	-5	·	·	·	·
COc1cc(C)ccc1OCCCOc1ccccc1Cl	-4	3	3.2	1	144*	108
O=C(Nc1ccc(-c2ccc3nncn3n2)cc1)C1CCCC1	52*	5	1.3	0.5	110	4
CCOc1ccc2nc(N3CCC(C(=O)N4CCN(C5CCCCC5)CC4)CC3)sc2c1	26	0	1	0.7	117	12
Cc1ccc(NC(=O)c2cc(C)n(-c3ccccc3)c2C)cc1	95*	17	0.33	0	65	52
c1ccc(Nc2nc(-c3ccncc3)cs2)cc1	7	-3	2.1	0.9	145*	40
O=C(CSc1nnnn1-c1ccccc1)Nc1nsc(-c2ccccc2)n1	-5	·	7.9*	1	98	6
Cc1c(Cl)sn(-c2ccc(Cl)cc2)c1=O	20	5	0.14	0.8	117	-92
O=C(N/N=C/c1ccccc1Cl)c1ccc(F)cc1	78*	·	2.8	0.2	138*	76
Cc1sc(NC(=O)C2CCCCC2)c(C#N)c1-c1ccccc1	10	·	1.4	0.9	130*	46
SMILES	FLuc inhib CS	Rad51 HR inh	NF-kB neuron act	FLuc stim CS	STAT1 activator	APP 5'UTR act
CCC(=O)OCC(=O)c1cc(C)n(-c2ccc(Br)cc2)c1C	59*	3	1.3	0.4	97	14
CC1CCCN(C(=S)Nc2ccc(Nc3ccccc3)cc2)C1 (centres undefined)	0	·	1.9	1	136*	80
CSc1n[nH]c(NCc2ccc(Cl)cc2)n1	19	-1	1.2	0.8	104	-8
COc1cccc2cc(NC(=O)C3CCCCC3)c(=O)oc12	5	1	2.6	0.9	131*	13
CCN(CC)S(=O)(=O)c1cccc(NC(=O)c2cc3ccccc3o2)c1	12	-2	0.88	0.9	102	23
Cc1ccc(-n2c(-c3ccc(Br)cc3)c[n+]3c2CCc2ccc4cccnc4c2-3)cc1	-4	10	1.5	1	65	-3
CCCC(=O)NC(c1ccc(OC)cc1)c1ccc2cccnc2c1O (centres undefined)	-3	5	1.8	1	95	-82
CC1CCCC(C)N1CC(O)COc1c(F)cc(Br)cc1F (centres undefined)	-3	5	1.3	1	90	13
O=C(COc1ccccc1)Nc1ccc(Cl)cn1	12	-1	1.7	0.9	118	55
Cc1ccc(CNCC(=O)Nc2cccc(S(=O)(=O)NC3=NCCCCC3)c2)cc1	-7	6	1.1	1.1	96	-17
COc1ccc2c(c1)c(=O)oc1cc(OCC(=O)N3CCc4ccccc4C3)ccc12	-3	4	1.1	1	95	·
O=C(CCCc1ccccc1)c1ccc2c(c1)OCCO2	95*	-5	0.69	0	16	·
CCOc1cc(S(=O)(=O)n2ccnc2)ccc1Cl	-3	-44	3.6*	1	99	-10
NC(=O)/C(=C\c1ccccc1)NC(=O)c1ccc(NC(=O)c2ccccc2)cc1	·	7	·	·	·	·
Cc1nn(-c2ccccc2)c2nc(C(Cl)(Cl)Cl)[nH]c(=O)c12	·	24	·	·	·	·
CC(C)c1ccc(C(=O)NC2=NCCS2)cc1	84*	13	1.1	0.2	145*	167*
c1ccc(CSc2nnc(-c3ccco3)o2)cc1	·	-3	·	·	·	·
Cc1c(NC(=O)COC(=O)c2ccccc2Cl)c(=O)n(-c2ccccc2)n1C	-9	2	1.1	1.1	106	-4
C/C(=N\NC(=O)c1cc(C)nc2ccccc12)c1cccs1	·	-6	·	·	·	·
Cc1ccc(/C=C2\C(=O)ON=C2c2ccccc2)o1	60*	-14	1.6	0.4	107	11
CC1(C)CC(=O)c2sc(NC(=O)c3ccc4ncsc4c3)nc2C1	55*	0	1.2	0.5	113	25
CC1CCN(c2oc(-c3ccccc3Cl)nc2C#N)CC1	8	-6	3.7*	0.9	121	80
O=C(OCC(=O)c1ccc(Cl)s1)c1ccccn1	57*	4	1.1	0.4	101	-8
COc1nc(C)ccc1-c1noc(-c2ccco2)n1	58*	5	4.6*	0.4	140*	182*
Cc1ccc(/C=C2\CCC3=C2OC(N)=C(C#N)C3c2ccc(C)cc2)cc1 (centres undefined)	-10	i	1.3	1.1	108	-47
CC(=O)Nc1ccc(C2Nc3ccccc3C(=O)N2C2CCCCC2)cc1 (centres undefined)	-5	-4	3.4*	1.1	104	6
CCCOc1ccc(OCCSc2nnc(N)s2)cc1	14	13	1.9	0.9	115	-5
